This note sets out measurements from ChEMBL document CHEMBL4052819 (2017).

Converted amounts (≈) assume the structure as drawn. The source made the active and inactive calls. Non-standard residues stand in square brackets, D forms with d. Residues, ends and D or L forms follow the SMILES beside them. *: point of attachment. Heptanoyl = CCCCCCC(=O)*; Dab = NCC[C@H](N)C(=O)O

What all share (assay type): functional
Assay [1] deals with Staphylococcus aureus. Briefly: Antibiofilm activity against methicillin-resistant Staphylococcus aureus LAC established catheter-associated biofilm model at 20 times MIC after 72 hrs relative to control.
Assay [2] deals with Acinetobacter baumannii. Briefly: Antibacterial activity against Acinetobacter baumannii ATCC 19606 after 18 to 20 hrs by broth microdilution method. Particulars: ATCC 19606 = CIP 70.34 = JCM 6841. On the technique in general: Dilution methods test growth across graded concentrations, often in twofold steps.
The subject of assay [3] is Escherichia coli. Nature of the assay: Antibacterial activity against Escherichia coli ATCC 25922 after 18 to 20 hrs by broth microdilution method. A digest of the protocol:
(§1)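 Broth microdilution in tryptic soy broth: 2-fold dilutions mixed 1:1 with ~1.5 × 10^5 CFU/mL inoculum, final 0.5–32 μg/mL; 37 °C, 18–20 h. MIC taken as lowest concentration giving no visible growth. At least three independent experiments, one replicate each.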

Assay [4] relates to Klebsiella pneumoniae. Nature of the assay: Antibacterial activity against Klebsiella pneumoniae ATCC 13883 after 18 to 20 hrs by broth microdilution method.
Assay [5] relates to Pseudomonas aeruginosa. Nature of the assay: Antibacterial activity against Pseudomonas aeruginosa ATCC 27853 after 18 to 20 hrs by broth microdilution method. A digest of the protocol: as §1
The subject of assay [6] is Enterococcus faecium. Briefly: Antibacterial activity against Enterococcus faecium ATCC 19434 after 18 to 20 hrs by broth microdilution method. A digest of the protocol:
as §1

Assay [7] has as its system Staphylococcus aureus. Briefly: Antibacterial activity against Staphylococcus aureus ATCC 29213 after 18 to 20 hrs by broth microdilution method. A digest of the protocol: as §1
Assay [8] deals with Staphylococcus aureus. Nature of the assay: Antibacterial activity against methicillin-resistant Staphylococcus aureus ATCC 43300 after 18 to 20 hrs by broth microdilution method. A digest of the protocol:
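Broth microdilution in tryptic soy broth: 2-fold dilutions mixed 1:1 with ~1.5 × 10^5 CFU/mL bacterial suspension in TSB, final 0.5–32 μg/mL, 37 °C for 18–20 h. MIC = lowest concentration with no visible growth. At least three independent experiments, one replicate each.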

Assay [9] deals with Acinetobacter baumannii. Briefly: Bactericidal activity against Acinetobacter baumannii ATCC 19606. The note with it: ATCC 19606 = CIP 70.34 = JCM 6841, read-out: MBC99.9. In a few lines:
(§2)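 MBC from MIC plates at end point: 50 μL from each well with no visible growth plated on tryptic soy agar and counted. MBC taken as lowest concentration giving ≥99.9% fall in viable count relative to initial inoculum. Three independent experiments, one replicate each.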

Assay [10] deals with Escherichia coli. Nature of the assay: Bactericidal activity against Escherichia coli ATCC 25922. The note with it: read-out: MBC99.9. In a few lines: as §2
Assay [11] deals with Klebsiella pneumoniae. Briefly: Bactericidal activity against Klebsiella pneumoniae ATCC 13883. Particulars: read-out: MBC99.9. In a few lines: as §2
Assay [12] deals with Pseudomonas aeruginosa. Nature of the assay: Bactericidal activity against Pseudomonas aeruginosa ATCC 27853. The note with it: read-out: MBC99.9. A digest of the protocol: as §2
The subject of assay [13] is Enterococcus faecium. Nature of the assay: Bactericidal activity against Enterococcus faecium ATCC 19434. The note with it: read-out: MBC99.9. In a few lines: as §2
Assay [14] concerns Staphylococcus aureus. Briefly: Bactericidal activity against Staphylococcus aureus ATCC 29213. The note with it: read-out: MBC99.9. A digest of the protocol: as §2
Assay [15] deals with Staphylococcus aureus. Nature of the assay: Bactericidal activity against methicillin-resistant Staphylococcus aureus ATCC 43300. The note with it: read-out: MBC99.9. A digest of the protocol:
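MBC taken at the end of the MIC test: 50 μL from each well without visible growth plated on tryptic soy agar. MBC = lowest concentration giving ≥99.9% reduction in viable cells relative to the initial inoculum. Three independent experiments, one replicate each.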

Assay [16] concerns Escherichia coli. Briefly: Antibacterial activity against Escherichia coli ATCC 25922 after 18 to 20 hrs in presence of 95% serum by broth microdilution method. In a few lines: (§3)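 Same microdilution with human serum as medium: compound 2-fold diluted in 100% serum, mixed 1:1 with 90% serum holding ~1.5 × 10^5 CFU/mL, giving 95% serum and final 0.5–64 μg/mL. MIC read as no visible growth after incubation as for the broth test.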

Assay [17] concerns Staphylococcus aureus. Nature of the assay: Antibacterial activity against Staphylococcus aureus ATCC 29213 after 18 to 20 hrs in presence of 95% serum by broth microdilution method. A digest of the protocol:
as §3

Usually MIC stands for the smallest concentration in the dilution series that meets the test's criterion for growth inhibition.

The compound `CCCCCCCCCC(=O)N[C@@H](Cc1c[nH]c2ccccc12)C(=O)N[C@@H](CC(N)=O)C(=O)N[C@@H](CC(=O)O)C(=O)N[C@@H]1C(=O)NCC(=O)N[C@@H](CCCN)C(=O)N[C@@H](CC(=O)O)C(=O)N[C@H](C)C(=O)N[C@@H](CC(=O)O)C(=O)NCC(=O)N[C@H](CO)C(=O)N[C@@H]([C@H](C)CC(=O)O)C(=O)N[C@@H](CC(=O)c2ccccc2N)C(=O)O[C@@H]1C` [DAPTOMYCIN] gave an Activity with Staphylococcus aureus [1] of 17%.

Consider `CCO/N=C(\C(=O)N[C@@H]1C(=O)N2C(C(=O)[O-])=C(Sc3nc(-c4cc[n+](C)cc4)cs3)CS[C@H]12)c1nsc(NP(=O)(O)O)n1`, for which the result in the assay with Staphylococcus aureus [1] was inactive.

As to `CCCCCCC(=O)N[C@@H](CCN)C(=O)N[C@H](C(=O)N[C@@H](CCN)C(=O)N[C@H](Cc1ccccc1)C(=O)N[C@@H](CC(C)C)C(=O)N[C@@H](CCN)C(=O)N[C@H](CC(C)C)C(=O)N[C@@H](CC(C)C)C(=O)N[C@@H](CO)C(N)=O)[C@@H](C)CC` (Heptanoyl-[Dab]I[Dab][dF]L[Dab][dL]LS-NH2), the MIC against Acinetobacter baumannii [2] is 8 to 16 µg/mL (≈ 7.17 to 14.3 µM); against Escherichia coli [3] it was 1 to 4 µg/mL (≈ 0.896 to 3.58 µM); in the assay with Klebsiella pneumoniae [4], 4 µg/mL (≈ 3.58 µM); with Pseudomonas aeruginosa [5], 2 to 4 µg/mL (≈ 1.79 to 3.58 µM); with Enterococcus faecium [6] it was 8 to 16 µg/mL (≈ 7.17 to 14.3 µM); against Staphylococcus aureus [7] it was 16 to 32 µg/mL (≈ 14.3 to 28.7 µM). Further, the MIC turned out to be 16 µg/mL (≈ 14.3 µM) in the assay on Staphylococcus aureus [8], 16 µg/mL with Escherichia coli [16] and 32 µg/mL with Staphylococcus aureus [17]. In addition, the MBC is 16 µg/mL (≈ 14.3 µM) in the assay on Acinetobacter baumannii [9]; 16 µg/mL (≈ 14.3 µM) in the assay with Escherichia coli [10]; 8 µg/mL (≈ 7.17 µM) in the assay with Klebsiella pneumoniae [11]; 8 to 16 µg/mL (≈ 7.17 to 14.3 µM) in the assay with Pseudomonas aeruginosa [12]; 16 µg/mL (≈ 14.3 µM) in the assay with Enterococcus faecium [13]; 16 to 32 µg/mL (≈ 14.3 to 28.7 µM) with Staphylococcus aureus [14]. Further, the MBC with Staphylococcus aureus [15] is 16 to 32 µg/mL (≈ 14.3 to 28.7 µM).
